From ChEMBL document CHEMBL4706728, “Discovery of a Highly Selective and Potent TRPC3 Inhibitor with High Metabolic Stability and Low Toxicity” (ACS Med Chem Lett, 2021) come the findings set out here.

Calls of active or inactive are those of the source.

In data set [1] the target is T1, Short transient receptor potential channel 3 (Homo sapiens) (UniProt Q13507).
T1 sequence (whole entry): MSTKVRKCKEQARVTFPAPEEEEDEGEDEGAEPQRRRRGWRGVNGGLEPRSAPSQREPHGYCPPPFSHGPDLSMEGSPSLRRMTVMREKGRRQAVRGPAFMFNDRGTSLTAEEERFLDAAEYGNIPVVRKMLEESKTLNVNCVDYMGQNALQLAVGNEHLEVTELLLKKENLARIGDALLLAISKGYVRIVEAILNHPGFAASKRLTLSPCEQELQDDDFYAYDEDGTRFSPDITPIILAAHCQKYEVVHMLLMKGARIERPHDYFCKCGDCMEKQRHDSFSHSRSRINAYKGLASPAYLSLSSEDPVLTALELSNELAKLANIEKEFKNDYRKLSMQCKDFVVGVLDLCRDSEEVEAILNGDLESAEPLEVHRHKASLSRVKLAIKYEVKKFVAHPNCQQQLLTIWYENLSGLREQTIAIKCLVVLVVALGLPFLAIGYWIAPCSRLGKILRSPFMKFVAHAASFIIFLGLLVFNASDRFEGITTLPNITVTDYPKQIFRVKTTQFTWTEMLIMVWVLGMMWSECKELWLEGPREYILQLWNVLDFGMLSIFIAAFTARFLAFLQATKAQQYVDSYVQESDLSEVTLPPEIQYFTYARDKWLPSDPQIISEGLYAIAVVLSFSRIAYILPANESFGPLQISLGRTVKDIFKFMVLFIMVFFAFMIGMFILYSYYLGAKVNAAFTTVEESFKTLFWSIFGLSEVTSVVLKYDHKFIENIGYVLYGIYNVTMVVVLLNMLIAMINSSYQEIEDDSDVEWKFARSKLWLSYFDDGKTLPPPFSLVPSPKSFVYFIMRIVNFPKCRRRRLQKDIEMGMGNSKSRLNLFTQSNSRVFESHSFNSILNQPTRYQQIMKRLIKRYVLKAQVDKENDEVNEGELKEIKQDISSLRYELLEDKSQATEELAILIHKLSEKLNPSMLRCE
The experiment in a line: Inhibition of human TRPC3 expressed in HEK293 cells assessed as inhibition of GSK170-induced current at 10 uM in absence of extracellular calcium by whole cell patch-clamp method relative to control. Format: cell-based. Put shortly:
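Human TRPC3 transiently expressed in HEK293 cells; whole-cell patch clamp with Ca2+-free solutions. Channel activated by GSK1702934A, then test compound at 10 μM perfused with the agonist. Inhibition expressed as percentage of the agonist-evoked current; mean ± SD, n cells per compound.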

Data set [2] deals with T2, Short transient receptor potential channel 3 (Homo sapiens, UniProt Q13507).
T2 sequence (Q13507 whole entry): T1 sequence (whole entry)
Kind of data set: Inhibition of human TRPC3 expressed in HEK293 cells assessed as inhibition of GSK170-induced current in presence of 2 mM extracellular calcium by whole cell patch-clamp method. Format: cell-based. Put shortly: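 hTRPC3 in HEK293 cells, whole-cell patch clamp with 2 mM extracellular Ca2+. Currents elicited by 1 μM GSK1702934A and challenged with a range of inhibitor concentrations by perfusion. Each concentration tested on separate cells and normalized to the cell's maximum amplitude. Dose–response curve built from the data; mean ± SD.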

In data set [3] the target is ORAI1/STIM1 (Homo sapiens, UniProt Q96D31+Q13586). Kind of data set: Inhibition of STIM/Orai1 (unknown origin) expressed in HEK293 cells assessed as reduction in thapsigargin-induced Ca2+ influx at 10 uM in presence of Ca2+ by whole cell patch clamp method. Particulars: hek293, 10 µM. The data set is classed as cell-based. For orientation: In patch-clamp work, channel activity is measured electrically.
ORAI1/STIM1, sequence (Q96D31 whole entry): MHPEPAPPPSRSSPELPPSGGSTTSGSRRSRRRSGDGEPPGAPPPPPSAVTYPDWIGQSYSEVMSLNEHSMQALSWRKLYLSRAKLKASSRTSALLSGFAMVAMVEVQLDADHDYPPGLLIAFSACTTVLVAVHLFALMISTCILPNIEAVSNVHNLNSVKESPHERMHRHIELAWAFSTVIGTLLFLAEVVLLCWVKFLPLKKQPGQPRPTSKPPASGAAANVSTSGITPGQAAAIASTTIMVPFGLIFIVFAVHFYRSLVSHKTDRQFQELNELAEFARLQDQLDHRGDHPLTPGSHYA
ORAI1/STIM1, sequence (Q13586 whole entry): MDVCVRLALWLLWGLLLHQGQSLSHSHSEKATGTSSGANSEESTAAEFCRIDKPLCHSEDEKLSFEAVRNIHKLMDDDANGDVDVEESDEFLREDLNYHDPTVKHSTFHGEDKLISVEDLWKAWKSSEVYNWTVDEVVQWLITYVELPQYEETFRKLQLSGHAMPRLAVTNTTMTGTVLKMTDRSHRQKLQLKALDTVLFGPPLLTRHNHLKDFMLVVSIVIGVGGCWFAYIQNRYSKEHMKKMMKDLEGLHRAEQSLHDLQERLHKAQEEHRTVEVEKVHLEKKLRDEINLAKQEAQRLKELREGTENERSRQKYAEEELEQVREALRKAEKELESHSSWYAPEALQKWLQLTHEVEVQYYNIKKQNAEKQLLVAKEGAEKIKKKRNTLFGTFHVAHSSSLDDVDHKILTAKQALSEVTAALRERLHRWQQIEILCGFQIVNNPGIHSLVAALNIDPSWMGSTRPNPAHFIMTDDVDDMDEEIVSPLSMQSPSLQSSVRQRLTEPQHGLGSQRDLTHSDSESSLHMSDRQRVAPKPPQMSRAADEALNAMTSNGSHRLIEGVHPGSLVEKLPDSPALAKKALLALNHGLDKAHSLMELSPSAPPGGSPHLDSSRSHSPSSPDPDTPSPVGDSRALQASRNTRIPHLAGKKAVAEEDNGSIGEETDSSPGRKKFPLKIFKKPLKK

In data set [4] the target is T3, Short transient receptor potential channel 3 (Mus musculus, UniProt Q9QZC1).
T3 sequence (Q9QZC1 whole entry): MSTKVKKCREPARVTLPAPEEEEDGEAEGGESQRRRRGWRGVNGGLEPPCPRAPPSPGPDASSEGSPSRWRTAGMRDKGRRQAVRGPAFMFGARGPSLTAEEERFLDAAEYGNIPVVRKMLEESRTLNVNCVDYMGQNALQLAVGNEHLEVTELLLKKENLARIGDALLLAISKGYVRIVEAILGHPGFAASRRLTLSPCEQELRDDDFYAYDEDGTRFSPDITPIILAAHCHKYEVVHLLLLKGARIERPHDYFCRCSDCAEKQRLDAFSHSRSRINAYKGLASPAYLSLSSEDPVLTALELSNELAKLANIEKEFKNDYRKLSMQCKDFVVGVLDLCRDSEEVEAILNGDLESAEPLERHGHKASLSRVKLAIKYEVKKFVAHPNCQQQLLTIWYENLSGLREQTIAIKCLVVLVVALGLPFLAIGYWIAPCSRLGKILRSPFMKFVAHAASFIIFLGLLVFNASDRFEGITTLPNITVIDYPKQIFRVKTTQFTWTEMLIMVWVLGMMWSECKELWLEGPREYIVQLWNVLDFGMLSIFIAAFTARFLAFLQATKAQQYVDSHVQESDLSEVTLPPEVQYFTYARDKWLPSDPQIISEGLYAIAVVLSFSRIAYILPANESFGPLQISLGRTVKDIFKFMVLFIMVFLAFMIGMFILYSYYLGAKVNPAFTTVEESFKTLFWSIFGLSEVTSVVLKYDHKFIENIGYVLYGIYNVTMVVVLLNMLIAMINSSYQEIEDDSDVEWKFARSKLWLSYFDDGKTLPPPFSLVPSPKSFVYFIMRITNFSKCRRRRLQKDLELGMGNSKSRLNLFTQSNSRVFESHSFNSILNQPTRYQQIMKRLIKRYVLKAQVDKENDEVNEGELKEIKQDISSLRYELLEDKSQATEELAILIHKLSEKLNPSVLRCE
The experiment in a line: Inhibition of mouse TRPC3 expressed in HEK293 cells assessed as inhibition of Ca2+ influx by whole cell patch-clamp method. Format: cell-based.

Data set [5] has as its target T2, Short transient receptor potential channel 3. Kind of data set: Inhibition of human TRPC3 expressed in HEK293 cells assessed as inhibition of GSK170-induced current in absence of extracellular calcium by whole cell patch-clamp method. Format: cell-based. Put shortly:
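Whole-cell patch clamp of hTRPC3 in transfected HEK293 cells, Ca2+-free solutions, currents activated by 1 μM GSK1702934A. Inhibitor at a range of concentrations perfused with agonist. Each concentration tested on independent cells and normalized to that cell's maximum current to avoid tachyphylaxis. Dose–response fitted for IC50; mean ± SD.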

The nature of data set [6]: Toxicity in NSG/ICR mouse assessed as body weight loss at 200 mg/kg, ip administered once daily for 5 days. Format: organism-based. Particulars: in vivo, 120 h, dose 200 mg/kg/day, time 5 day. Put shortly:
(§1)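 Mice (n = 5 per group) dosed at 200 mg/kg by intraperitoneal injection once daily for 5 consecutive days. Survival monitored. Body weight expressed as mean percent change ± SD relative to weight at the start of treatment (day 0), with 15% weight loss as the reference line.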

Data set [7] can be described thus: Metabolic stability in human liver microsomes assessed as half life at […] measured up to 240 mins in presence of NADPH regeneration system by LC-MS analysis. Format: ADME, Microsome. (In general: Liver microsomes are vesicles of endoplasmic reticulum, rich in cytochrome P450 enzymes.)
Data set [8] can be described thus: Metabolic stability in mouse liver microsomes assessed as half life at […] measured up to 240 mins in presence of NADPH regeneration system by LC-MS analysis. The data set is classed as ADME, Microsome.
For data set [9], the target named is T1, Short transient receptor potential channel 3 (Homo sapiens). Kind of data set: Inhibition of human TRPC3 expressed in HEK293 cells assessed as inhibition of OAG-induced current at 0.001 to 10 uM by whole cell patch-clamp method. Format: cell-based. Particulars: dose 0.001-10 µM. Put shortly: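 Whole-cell recordings of hTRPC3 expressed in HEK293 cells, channel activated by 1-oleoyl-2-acetyl-sn-glycerol (membrane-permeable diacylglycerol analogue) instead of GSK1702934A. Inhibitor at a range of concentrations co-perfused with agonist to build a dose–response profile.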

Data set [10] can be described thus: Toxicity in NSG/ICR mouse assessed as survival at 200 mg/kg, ip administered once daily for 5 days. The data set is classed as organism-based. Particulars: NSG/ICR, in vivo, dose 200 mg/kg/day, time 5 day. In a few lines:
as §1

In data set [11] the test system is Hippocampal neurone. Kind of data set: Neuroprotective activity in Sprague-Dawley rat primary hippocampal neurons assessed as reduction in Abeta-induced dendrites damage at 0.25 to 1 uM incubated for 16 hrs by MAP2 staining based assay. The data set is classed as functional, tissue-based. Particulars: dose 0.25-1 µM. In a few lines:
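Primary hippocampal neurons from E17 rat embryos, used at 14 DIV. Treated for 16 h with naturally secreted Aβ-containing 7PA2 conditioned medium (CHO medium as control), alone or with test compound at several concentrations. Neurons then immunostained for MAP2 with DAPI, and dendritic length quantified.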

The nature of data set [12]: Metabolic stability in rat liver microsomes assessed as half life at […] measured up to 240 mins in presence of NADPH regeneration system by LC-MS analysis. The data set is classed as ADME, Microsome.
Data set [13] can be described thus: Toxicity in NSG/ICR mouse assessed as mortality at 200 mg/kg, ip administered once daily for 5 days measured within 48 hrs. Format: organism-based. Particulars: in vivo, dose 200 mg/kg/day. Put shortly: as §1

In general, inhibition refers to the drop in the measured response relative to a control, in per cent. For the compound `CCOC(=O)c1cnn(-c2ccc(-n3ccc(Cl)cc3=O)cc2)c1C(F)(F)F`, the inhibition in [1] is 71%.
As usually defined, the IC50 is the concentration needed to halve the response being measured. The half-life is the time needed for the level to fall by half in the phase considered. Turning to `CCOC(=O)c1cnn(-c2ccc(NC(=O)C(Cl)=C(Cl)Cl)cc2)c1C(F)(F)F`, the figures for the IC50 in data set [2], in data set [4] and in data set [5] were 470 nM, 700 nM and 530 nM, respectively. Further, in data set [3], the “inhibition (INH)” value was “Active”. In [6], the Activity is on record as 15%. For the same compound, in [1], the inhibition was found to be 91%. In addition, the half-life in [7], in data set [8] and in data set [12] was below 15 min each time. The inhibition entry in data set [9] is “Active”. In [10], the survival at 120 h stood at 80%. In addition, the result in [11] was Active.
In the case of `CCNS(=O)(=O)c1cnn(-c2ccc(-n3ccc(Cl)c(Cl)c3=O)cc2)c1C(F)(F)F`, in data set [1], the inhibition result is “inactive”.
Consider `CCNC(=O)c1cnn(-c2ccc(-n3ccc(Cl)cc3=O)cc2)c1C(F)(F)F`, for which the inhibition in [1] was 84%.
`CCOC(=O)c1cnn(-c2ccc(-n3cc(Cl)ccc3=O)cc2)c1C(F)(F)F`: the inhibition result in [1] was “inactive”.
The term mortality denotes the percentage killed. Turning to `CCNC(=O)c1cnn(-c2ccc(NC(=O)C(Cl)=C(Cl)Cl)cc2)c1C(F)(F)F`, the mortality at 48 h in data set [13] was found to be 100%.
As for `CCOC(=O)c1cnn(-c2ccc(-n3cc(Cl)cc(Cl)c3=O)cc2)c1C(F)(F)F`, the inhibition entry in [1] is “inactive”.
Same read-out and setting: then `CCOC(=O)c1cnn(-c2ccc(-n3ccccc3=O)cc2)c1C(F)(F)F`, with “inactive”; and `CCNC(=O)c1cnn(-c2ccc(-n3ccc(Cl)c(F)c3=O)cc2)c1C(F)(F)F`, with “inactive”.
